Source: ChEMBL document CHEMBL4219092, “Design and synthesis of 1-(1-benzothiophen-7-yl)-1H-pyrazole, a novel series of G protein-coupled receptor 52 (GPR52) agonists” (Bioorg Med Chem, 2018)
≈ marks a conversion by molar mass, not a printed value. Calls of active or inactive are those of the source. The rule behind the calls is not given here.

Experiments:
[1] = Aqueous solubility of the compound at pH 6.8 by HPLC analysis; type: physicochemical
Outline: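 Compound from DMSO stock was added to aqueous buffer at pH 6.8 (JP 15th edition second disintegration fluid) and incubated. Precipitate was removed by filter-plate filtration, and the dissolved compound in the filtrate was quantified by HPLC.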

[2] = target: T1, G-protein coupled receptor 52 (Homo sapiens, UniProt Q9Y2T5); assay: Agonist activity at human GPR52 expressed in CHO cells assessed as increase in cAMP level after 30 mins by AlphaScreen assay; type: functional, cell-based
T1 sequence (Q9Y2T5 whole entry): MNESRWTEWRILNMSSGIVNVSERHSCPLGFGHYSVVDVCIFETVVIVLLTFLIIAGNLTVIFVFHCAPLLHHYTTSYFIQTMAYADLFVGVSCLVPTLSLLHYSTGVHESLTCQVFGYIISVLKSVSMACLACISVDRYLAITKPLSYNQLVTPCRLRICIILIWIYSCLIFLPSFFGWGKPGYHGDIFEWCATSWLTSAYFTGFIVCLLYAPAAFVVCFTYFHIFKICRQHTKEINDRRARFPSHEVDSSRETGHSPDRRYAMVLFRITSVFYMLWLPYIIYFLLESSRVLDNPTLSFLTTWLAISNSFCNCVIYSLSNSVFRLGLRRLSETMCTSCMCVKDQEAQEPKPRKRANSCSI
Outline: (§1)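 CHO cells stably expressing human GPR52 (10,000 cells) were incubated with compound for 30 min at 37°C in HBSS with 5 mM HEPES pH 7.6, 0.5% BSA, 100 μM IBMX and 100 μM Ro20-1724. Anti-cAMP acceptor beads and biotinylated cAMP donor beads were then added, with overnight incubation at room temperature, and AlphaScreen was read. EC50 comes from mean curves (n=2-4) relative to the 50% response of 1 μM of a benzofuran reference agonist. Emax is expressed relative to that reference.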

[3] = target: T1, G-protein coupled receptor 52; assay: Agonist activity at human GPR52 expressed in CHO cells assessed as increase in cAMP level after 30 mins by AlphaScreen assay relative to N-(2-hydroxyethyl)-3-[2-[3-(trifluoromethyl)benzyl]-1-benzofuran-4-yl]benzamide; type: functional, cell-based; outline: as §1
[4] = tested on: Mus musculus; assay: Reversal of methamphetamine-induced hyperlocomotion in ICR mouse at 0.3 mg/kg, po pretreated 60 mins post habituation followed by methamphetamine injection after 60 mins measured for 150 mins; type: functional, organism-based
Outline: (§2)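 Male ICR mice (7-8 weeks) were placed individually in locomotor monitors and habituated for 60 min. Drug was then given p.o. (test agent 10 or 30 mg/kg; haloperidol 0.3 mg/kg). Methamphetamine 2 mg/kg s.c. was injected 60 min later, and activity counts were recorded for 150 min after drug dosing. Data are mean ± S.E.M., n=6-7 per group, analysed by Williams' test against vehicle+MAP.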

[5] = tested on: Mus musculus; assay: Reversal of methamphetamine-induced hyperlocomotion in po dosed ICR mouse pretreated 60 mins post habituation followed by methamphetamine injection after 60 mins measured for 150 mins; type: functional, organism-based; outline: as §2
[6] = Protein binding in mouse plasma at 1 uM; type: ADME, cell-free; settings: read-out: PPB (converted)
[7] = Tmax in ICR mouse at 0.1 mg/kg, iv and 1 mg/kg, po administered as cassette dose by LC-MS/MS analysis; type: ADME, organism-based; settings: in vivo
Outline: (§3)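 Male ICR mice (n=3), cassette dosing at 0.1 mg/kg i.v. or 1 mg/kg p.o. Blood was collected and centrifuged to plasma. Plasma was deproteinized and centrifuged, and the supernatant was analysed by LC/MS/MS. AUC covers 0 to 8 h. Values are averages of 3 mice.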

[8] = Cmax in ICR mouse at 0.1 mg/kg, iv and 1 mg/kg, po administered as cassette dose by LC-MS/MS analysis; type: ADME, organism-based; settings: in vivo; outline: as §3
[9] = tested on: Mus musculus; assay: Toxicity in ICR mouse assessed as sedation at 10 and 30 mg/kg, po measured over 60 mins; type: organism-based; settings: in vivo, 1 h
[10] = tested on: MDR; assay: Substrate activity at MDR (unknown origin) assessed as efflux ratio; type: ADME; settings: human, not told
[11] = tested on: Mus musculus; assay: Toxicity in ICR mouse assessed as general malaise at 10 and 30 mg/kg, po measured over 60 mins; type: organism-based; settings: in vivo, 1 h
[12] = Oral bioavailability in ICR mouse at 1 mg/kg administered as cassette dose by LC-MS/MS analysis; type: ADME, organism-based; settings: in vivo; outline: as §3
[13] = AUC (0 to 8 hrs) in ICR mouse at 1 mg/kg, po administered as cassette dose by LC-MS/MS analysis; type: ADME, organism-based; design: time < 8 hr, dose 1 mg/kg, route oral; settings: in vivo; outline: as §3
[14] = Total clearance in ICR mouse at 0.1 mg/kg, iv and 1 mg/kg, po administered as cassette dose by LC-MS/MS analysis; type: ADME, organism-based; settings: in vivo; outline: as §3

SMILES | solubility [1] [µg/mL] | EC50 [2] [nM] | Emax [3] [%] | further results
Cc1nn(-c2cccc3cc(Cc4cccc(C(F)(F)F)c4)sc23)cc1C(=O)NCCO | < 0.1 | 5.2 | 102 | –
COCCNC(=O)c1cnn(-c2cccc3cc(Cc4cccc(C(F)(F)F)c4)sc23)c1 | < 0.08 | 62 | 81 | –
COCCNC(=O)c1c(C)nn(-c2cccc3cc(Cc4cccc(C(F)(F)F)c4)sc23)c1C | 2.9 (≈ 5.95 µM) | 17 | 104 | –
Cn1nc(-c2cccc3cc(Cc4cccc(C(F)(F)F)c4)sc23)cc1C(=O)NCCO | < 0.08 | 45 | 110 | –
COCCNC(=O)c1cn(-c2cccc3cc(Cc4cccc(C(F)(F)F)c4)sc23)nc1C | < 0.1 | 9.6 | 89 | –
O=C(CCCN1CCC(O)(c2ccc(Cl)cc2)CC1)c1ccc(F)cc1 | – | – | – | Activity [4]: Active
COCCNC(=O)c1cnn(-c2cccc3cc(Cc4cccc(C(F)(F)F)c4)sc23)c1C | 1.3 (≈ 2.75 µM) | 62 | 84 | –
O=C(NCCO)c1cnn(-c2cccc3cc(Cc4cccc(C(F)(F)F)c4)sc23)c1 | < 0.09 | 87 | 73 | –
Cc1nn(-c2cccc3cc(Cc4cccc(C(F)(F)F)c4)sc23)c(C)c1C(=O)NCCO | 12 (≈ 25.3 µM) | 15 | 110 | –
Cc1nn(-c2cccc3cc(Cc4cccc(C(F)(F)F)c4)sc23)c(CO)c1C(=O)NCCO | 21 (≈ 42.9 µM) | 21 | 103 | Activity [5]: Dose-dependent effect; fraction unbound at 1 µM [6]: 0.02; Tmax [7]: 1.7 h; Cmax [8]: 83 ng/mL; Activity [9]: Non-Toxic; efflux ratio [10]: 1.7; Activity [11]: Non-Toxic; bioavailability [12]: 29.9%; AUC(0-t) at 8 h [13]: 406 ng·h/mL; clearance [14]: 12.4 mL/min/kg
Cc1c(C(=O)NCCO)c(CO)nn1-c1cccc2cc(Cc3cccc(C(F)(F)F)c3)sc12 | 18 (≈ 36.8 µM) | 146 | 96 | –
